Data taken from ChEMBL document CHEMBL1144999, “Identification of a novel, selective GABA(A) alpha5 receptor inverse agonist which enhances cognition” (J Med Chem, 2003).

How the values were obtained:
[1] = target: T1, GABA-A receptor; alpha-2/beta-3/gamma-2 (Homo sapiens, UniProt P18507+P28472+P47869); experiment: Binding affinity to human gamma-amino butyric-acid A receptor alpha-2-beta-3-gamma-2, using a [3H]-Ro- 15-1788 radioligand; type: protein-complex assay
T1 sequence (P18507 whole entry): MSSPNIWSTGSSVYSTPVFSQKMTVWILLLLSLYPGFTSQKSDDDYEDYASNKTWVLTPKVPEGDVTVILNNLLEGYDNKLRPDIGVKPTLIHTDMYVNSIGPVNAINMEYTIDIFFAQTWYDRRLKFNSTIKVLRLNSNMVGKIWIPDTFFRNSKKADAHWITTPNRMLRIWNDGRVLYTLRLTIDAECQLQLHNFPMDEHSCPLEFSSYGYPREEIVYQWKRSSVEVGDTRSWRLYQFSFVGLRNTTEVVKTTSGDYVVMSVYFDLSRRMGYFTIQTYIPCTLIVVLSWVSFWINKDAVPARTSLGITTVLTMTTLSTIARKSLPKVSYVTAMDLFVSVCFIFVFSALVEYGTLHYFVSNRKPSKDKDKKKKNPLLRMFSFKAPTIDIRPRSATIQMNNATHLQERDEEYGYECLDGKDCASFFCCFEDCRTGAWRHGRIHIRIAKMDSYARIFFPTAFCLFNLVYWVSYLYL
T1 sequence (P28472 whole entry): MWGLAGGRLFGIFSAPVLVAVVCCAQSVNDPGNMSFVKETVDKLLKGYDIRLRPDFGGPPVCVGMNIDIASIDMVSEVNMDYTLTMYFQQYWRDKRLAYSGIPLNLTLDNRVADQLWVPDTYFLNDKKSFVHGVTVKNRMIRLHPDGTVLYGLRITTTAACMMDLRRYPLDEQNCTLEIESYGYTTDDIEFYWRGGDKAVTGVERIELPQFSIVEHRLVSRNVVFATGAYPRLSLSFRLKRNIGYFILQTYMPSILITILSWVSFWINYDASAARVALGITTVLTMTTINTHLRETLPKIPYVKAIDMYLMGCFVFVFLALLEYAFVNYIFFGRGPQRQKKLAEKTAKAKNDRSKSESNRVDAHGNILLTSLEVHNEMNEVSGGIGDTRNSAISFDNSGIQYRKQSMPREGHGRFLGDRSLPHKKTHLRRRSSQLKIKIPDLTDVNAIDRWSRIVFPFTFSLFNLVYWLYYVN
T1 sequence (P47869 whole entry): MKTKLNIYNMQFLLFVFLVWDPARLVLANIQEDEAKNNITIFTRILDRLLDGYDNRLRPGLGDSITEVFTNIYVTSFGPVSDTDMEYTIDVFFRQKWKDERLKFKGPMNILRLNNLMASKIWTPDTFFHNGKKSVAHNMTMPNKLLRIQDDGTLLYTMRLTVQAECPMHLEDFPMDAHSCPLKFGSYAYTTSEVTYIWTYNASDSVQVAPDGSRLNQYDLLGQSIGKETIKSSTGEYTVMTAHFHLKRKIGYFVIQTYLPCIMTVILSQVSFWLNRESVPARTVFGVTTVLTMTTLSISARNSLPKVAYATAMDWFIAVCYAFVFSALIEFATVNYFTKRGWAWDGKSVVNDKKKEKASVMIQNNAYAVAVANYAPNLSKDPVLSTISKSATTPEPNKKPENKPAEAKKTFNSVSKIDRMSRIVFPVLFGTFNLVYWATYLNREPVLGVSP
How it was run: (§1)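 Displacement of [3H]Ro 15-1788 binding from harvested L(tk-) cells stably expressing human recombinant GABA-A receptors with β3 and γ2 subunits plus α1, α2, α3 or α5. […] Ki given as geometric mean ± SEM of three independent determinations.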

[2] = target: T2, Gamma-aminobutyric acid receptor subunit alpha-5 (Homo sapiens) (UniProt P31644); experiment: Binding selectivity for human gamma-aminobutyric-acid A receptor alpha-5 over GABA A alpha1,alpha2 and alpha-3 receptors
T2 sequence (whole entry): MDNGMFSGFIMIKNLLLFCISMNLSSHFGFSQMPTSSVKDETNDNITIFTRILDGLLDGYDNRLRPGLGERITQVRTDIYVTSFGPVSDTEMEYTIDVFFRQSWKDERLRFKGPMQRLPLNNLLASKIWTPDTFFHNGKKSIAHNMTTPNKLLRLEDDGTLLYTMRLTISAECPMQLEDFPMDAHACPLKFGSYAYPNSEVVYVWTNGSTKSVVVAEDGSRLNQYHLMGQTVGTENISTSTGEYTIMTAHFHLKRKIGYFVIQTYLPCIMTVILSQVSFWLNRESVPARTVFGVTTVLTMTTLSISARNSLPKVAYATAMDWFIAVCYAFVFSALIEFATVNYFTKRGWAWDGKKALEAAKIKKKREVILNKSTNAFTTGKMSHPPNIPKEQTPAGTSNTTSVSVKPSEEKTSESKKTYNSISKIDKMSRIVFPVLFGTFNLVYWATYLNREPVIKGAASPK

[3] = target: T3, GABA-A receptor; alpha-1/beta-3/gamma-2 (Homo sapiens, UniProt P14867+P18507+P28472); experiment: Binding affinity to human gamma-aminobutyric-acid A receptor alpha-1-beta-3-gamma-2, determined using [3H]-Ro- 15-1788 radioligand; type: protein-complex assay; how it was run: as §1
T3 sequence (P14867 whole entry): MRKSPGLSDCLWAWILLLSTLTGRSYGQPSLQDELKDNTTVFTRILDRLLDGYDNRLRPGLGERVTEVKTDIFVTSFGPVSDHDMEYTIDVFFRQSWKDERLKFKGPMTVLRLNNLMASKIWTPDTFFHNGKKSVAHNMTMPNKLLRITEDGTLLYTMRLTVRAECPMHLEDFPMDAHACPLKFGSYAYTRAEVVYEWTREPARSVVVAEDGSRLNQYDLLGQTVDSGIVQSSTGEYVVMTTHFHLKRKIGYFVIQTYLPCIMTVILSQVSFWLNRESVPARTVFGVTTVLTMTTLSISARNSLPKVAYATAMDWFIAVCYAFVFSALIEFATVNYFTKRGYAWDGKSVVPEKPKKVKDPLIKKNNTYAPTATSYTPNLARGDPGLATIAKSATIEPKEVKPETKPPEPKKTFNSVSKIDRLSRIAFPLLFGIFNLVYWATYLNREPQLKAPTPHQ
T3 sequence (P18507 whole entry): T1 sequence (P18507 whole entry)
T3 sequence (P28472 whole entry): T1 sequence (P28472 whole entry)

[4] = target: T4, GABA-A receptor; alpha-5/beta-3/gamma-2 (Homo sapiens, UniProt P18507+P28472+P31644); experiment: Binding affinity to human GABA A alpha-5-beta-3-gamma-2 receptor, using a [3H]-Ro- 15-1788 radioligand; type: protein-complex assay; how it was run: as §1
T4 sequence (P18507 whole entry): T1 sequence (P18507 whole entry)
T4 sequence (P28472 whole entry): T1 sequence (P28472 whole entry)
T4 sequence (P31644 whole entry): T2 sequence (whole entry)

[5] = target: T5, GABA-A receptor; alpha-5/beta-3/gamma-2 (Homo sapiens) (UniProt P18507+P28472+P31644); experiment: Efficacy for GABA-A receptor alpha-5-beta-3-gamma-2 subunits expressed in Xenopus laevis oocytes by two-electrode voltage clamp recording; type: cell-based; conditions: Oocyte
How it was run: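 Two-electrode voltage clamp on Xenopus laevis oocytes injected with human α5β3γ2 cDNA, recorded 2-4 days after injection. Expression checked with 3 mM GABA; oocytes with currents <0.3 μA rejected. A GABA EC20 was determined per oocyte. Compound applied at a single concentration near 100× Ki. Efficacy (%) = (current with compound/control EC20 current × 100) − 100.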

[6] = target: T6, GABA-A receptor; alpha-3/beta-3/gamma-2 (Homo sapiens, UniProt P18507+P28472+P34903); experiment: Binding affinity to human gamma-amino butyric-acid A receptor alpha-3-beta-3-gamma-2, using a [3H]-Ro- 15-1788 radioligand; type: protein-complex assay; how it was run: as §1
T6 sequence (P18507 whole entry): T1 sequence (P18507 whole entry)
T6 sequence (P28472 whole entry): T1 sequence (P28472 whole entry)
T6 sequence (P34903 whole entry): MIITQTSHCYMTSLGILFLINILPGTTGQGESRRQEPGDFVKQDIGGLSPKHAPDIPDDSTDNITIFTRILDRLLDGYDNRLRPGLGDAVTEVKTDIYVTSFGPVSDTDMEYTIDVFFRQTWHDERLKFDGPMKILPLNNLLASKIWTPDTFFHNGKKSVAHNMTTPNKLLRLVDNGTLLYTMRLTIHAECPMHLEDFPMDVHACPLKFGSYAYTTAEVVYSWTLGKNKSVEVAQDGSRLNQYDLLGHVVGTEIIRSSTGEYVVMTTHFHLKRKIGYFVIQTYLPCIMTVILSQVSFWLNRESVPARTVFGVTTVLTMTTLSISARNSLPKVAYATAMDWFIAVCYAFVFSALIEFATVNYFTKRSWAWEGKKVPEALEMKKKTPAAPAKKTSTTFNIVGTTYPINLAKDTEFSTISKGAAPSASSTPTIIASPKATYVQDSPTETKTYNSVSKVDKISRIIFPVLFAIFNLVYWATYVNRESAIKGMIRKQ

[7] = target: GABA-A receptor; alpha-1/beta-3/gamma-2 (Homo sapiens) (UniProt P14867+P18507+P28472); experiment: Efficacy for human GABA-A receptor alpha-1-beta-3-gamma-2 subunits expressed in mammalian fibroblast L(tk-)cells; type: cell-based
[8] = target: GABA-A receptor; alpha-2/beta-3/gamma-2 (Homo sapiens) (UniProt P18507+P28472+P47869); experiment: Efficacy for human GABA-A receptor alpha-2-beta-3-gamma-2 subunits expressed in mammalian fibroblast L(tk-)cells; type: cell-based
[9] = target: GABA-A receptor; anion channel; experiment: Binding affinity for GABA-A Benzodiazepine receptor; type: protein-complex assay; how it was run: as §1
[10] = target: T5, GABA-A receptor; alpha-5/beta-3/gamma-2 (Homo sapiens); experiment: Efficacy for human GABA-A receptor alpha-5-beta-3-gamma-2 subunits expressed in mammalian fibroblast L(tk-)cells; type: cell-based
[11] = target: GABA-A receptor; alpha-3/beta-3/gamma-2 (Homo sapiens) (UniProt P18507+P28472+P34903); experiment: Efficacy for human GABA-A receptor alpha-3-beta-3-gamma-2 subunits expressed in mammalian fibroblast L(tk-)cells; type: cell-based
[12] = target: T7, Gamma-aminobutyric acid receptor subunit alpha-5 (Mus musculus) (UniProt Q8BHJ7); experiment: In vivo [3H]L-655708 binding to mouse GABA-A receptor alpha-5 subunit at 3 mg/kg ip dose; type: organism-based; design: dose 3 mg/kg
T7 sequence (whole entry): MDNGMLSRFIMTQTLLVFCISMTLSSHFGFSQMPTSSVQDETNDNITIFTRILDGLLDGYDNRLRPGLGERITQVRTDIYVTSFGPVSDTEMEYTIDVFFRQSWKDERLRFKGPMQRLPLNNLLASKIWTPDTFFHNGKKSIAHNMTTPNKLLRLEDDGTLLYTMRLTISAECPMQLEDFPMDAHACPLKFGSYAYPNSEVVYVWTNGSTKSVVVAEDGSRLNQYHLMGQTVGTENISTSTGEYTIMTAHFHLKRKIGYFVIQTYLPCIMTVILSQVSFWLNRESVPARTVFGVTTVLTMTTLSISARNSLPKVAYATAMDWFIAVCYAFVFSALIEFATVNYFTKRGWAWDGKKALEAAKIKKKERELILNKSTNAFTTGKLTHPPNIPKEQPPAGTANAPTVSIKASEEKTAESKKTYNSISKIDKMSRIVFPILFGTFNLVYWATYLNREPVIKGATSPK
How it was run: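 Mice were dosed ip at 10 mL/kg in 70% PEG 300. Controls were vehicle (total binding) and 5 mg/kg bretazenil (nonspecific). [3H]L-655,708 (11 µCi/mL, 1 mL/kg) was given iv 1 min before killing, 30 min after drug. Forebrain was homogenized in ice-cold 10 mM KH2PO4/100 mM KCl pH 7.4, filtered and counted by scintillation. Occupancy = 100 − (drug/vehicle specific binding)×100.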

[13] = target: T2, Gamma-aminobutyric acid receptor subunit alpha-5 (Homo sapiens); experiment: Binding selectivity for GABA-A alpha5 subunit over GABA-A alpha1,alpha2 or alpha3 subunit receptors
How it was run: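 Ki from [3H]Ro 15-1788 displacement at human recombinant α1, α2, α3 or α5 with β3γ2 receptors in L(tk-) cell membranes. […] Ki is geometric mean ± SEM of three determinations, and the ratio is taken against the α5 Ki.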

Structure (SMILES): CC(C)Nc1sc(-c2cc[nH]n2)c2c1C(=O)CC(C)(C)C2
- Ki [1]: 44 nM
- Selectivity [2]: 22
- Ki [3]: 72 nM
- Ki [4]: 3.9 nM
- Efficacy [5]: -2
- Ki [6]: 87 nM

Structure (SMILES): CC1(C)CC(=O)c2c(Sc3nccs3)sc(-c3nccs3)c2C1
- Ki [1]: 39 nM
- Selectivity [2]: 28
- Ki [3]: 24 nM
- Ki [4]: 1.4 nM
- Efficacy [5]: -5
- Ki [6]: 28 nM

Structure (SMILES): CC1(C)CC(=O)c2c(Sc3nccs3)sc(-c3cc[nH]n3)c2C1
- Ki [1]: 19 nM
- Selectivity [2]: 34
- Ki [3]: 4.3 nM
- Ki [4]: 1.4 nM
- Efficacy [5]: -7
- Ki [6]: 48 nM

Structure (SMILES): CC1(C)CC(=O)c2c(SCCCO)sc(-c3nccs3)c2C1
- Ki [1]: 48 nM
- Selectivity [2]: 17
- Ki [3]: 79 nM
- Ki [4]: 4.7 nM
- Efficacy [5]: 25
- Ki [6]: 48 nM

Structure (SMILES): CSc1sc(-c2ccccn2)c2c1C(=O)CC(C)(C)C2
- Selectivity [2]: 26
- Efficacy [5]: -31

Structure (SMILES): CCc1c(C(=O)OC)ncc2[nH]c3cc(OC)c(OC)cc3c12
- Efficacy [7]: -71%
- Efficacy [8]: -53%
- Selectivity [2]: 6
- Efficacy [5]: -34

Structure (SMILES): CC(=O)c1cc2c(s1)CCCC1=C2NN(c2ccc(Cl)cc2)C(=O)C1
- Ki [9]: 4.2 nM

Structure (SMILES): CC1(C)CC(=O)c2c(SCCO)sc(-c3ccccn3)c2C1
- Selectivity [2]: 20
- Efficacy [5]: -39

Structure (SMILES): CC1(C)CC(=O)c2c(SCCO)sc(-c3nccs3)c2C1
- Efficacy [10]: -51%
- Efficacy [11]: -3%
- Efficacy [7]: -21%
- Efficacy [8]: -1%
- Occupancy [12]: 91%
- Selectivity [13]: 13
- Efficacy [5]: -38
